# Shown are actives, neighbours in structure and some others; about 12% of the full set was active somewhere.
# Diaph act CS: compounds boosting diaphorase resazurin reduction – biochemical, uHTS, resorufin fluorescence, counter-screen for diaphorase-coupled primary assays, primary screen; Diaphorase/resazurin coupled assay, 16 min; active compounds read high; 1 = vehicle wells, 0 = NADH-free wells; activation factor at 20 µM; 190,000 compounds, 0.005% hits; AID 1229, 2008;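 active means diaphorase activity raised at least twofold by the compound at 20 µM; inactive means activation factor below 2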
#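 Measured by – red resorufin fluorescence at 544/590 nm excitation/emission · Test system – Clostridium kluyveri diaphorase, purified enzyme · Incubation – reaction time 16 min, room temperature · Buffer or medium – 50 mM HEPES pH 7.4 with 4.542 mM MgCl2, 0.005% Tween 20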
# ROMK primary: ROMK potassium channel modulators, primary screen, cell-based, thallium flux, MLSMR library. ATP-sensitive inward rectifier potassium channel 1 (Homo sapiens), P48048. Tet-inducible ROMK, thallium flux fluorescence; actives lie on both sides. B-score at 10 µM. 130,000 compounds, 2% hits. AID 1918, 2009;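 active means signal ratio slope over the read window, or its plate-corrected B-score, at least 3 SD from the plate mean, either direction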;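 further: B-score of the F/F0 ratio slope over 7 to 12 s after thallium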
# Target sequence (P48048 whole entry, looked up): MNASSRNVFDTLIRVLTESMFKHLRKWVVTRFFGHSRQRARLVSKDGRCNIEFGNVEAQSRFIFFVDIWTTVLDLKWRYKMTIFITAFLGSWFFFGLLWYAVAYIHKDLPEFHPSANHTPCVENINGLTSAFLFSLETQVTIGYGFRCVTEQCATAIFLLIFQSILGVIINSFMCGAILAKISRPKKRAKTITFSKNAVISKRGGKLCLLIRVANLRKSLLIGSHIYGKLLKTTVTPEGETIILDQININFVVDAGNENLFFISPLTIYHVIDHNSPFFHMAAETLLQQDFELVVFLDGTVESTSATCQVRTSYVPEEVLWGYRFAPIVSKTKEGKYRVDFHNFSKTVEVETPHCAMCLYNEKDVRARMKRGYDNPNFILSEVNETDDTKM
# Diaphorase inh: diaphorase inhibitors and chemical oxidizers, primary screen, counter-screen for diaphorase-coupled primary assays, biochemical, uHTS, resorufin fluorescence; diaphorase resazurin-to-resorufin fluorescence, NADH, 16 min; bacterial (C. kluyveri) enzyme, not human; inhibition, % at 20 µM; 190,000 compounds, 0.69% hits;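 active means primary screen inhibition at 20 µM above a set limit, cut at about 50% in these data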;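 further: plate controls were DMSO with full reaction for no effect and wells lacking NADH for full effect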
#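 Detection: fluorescence of resorufin formed from resazurin, Ex 544/Em 590 nm; test system: Clostridium kluyveri diaphorase enzyme; amount: 0.14 U/mL diaphorase, enzyme working solution; times: 16-min room-temperature incubation before reading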
# WT yeast gro inh: growth inhibition of WT strain, primary screen, mitochondrial fusion inhibitor project, WT and mutant strains, chemical genetic; 190,000 compounds, 2.1% hits; inhibition, % at 10 µM; mitochondrial fusion phenotypic screen; in the data active means inhibition above about 58%; tested in S. cerevisiae
# Lmaj promast: Leishmania major promastigote growth inhibition, primary screen | Leishmania major promastigotes, resazurin fluorescence viability | inhibition, % at 10 µM | 200,000 compounds, 9% hits | AID 1063, 2008; in the data active means inhibition above about 50%;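 further: promastigotes grown with compound for 44 hours at 28 °C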
# KCC2 mod: KCC2 cotransporter modulators, thallium flux, primary screen, cell-based, HEK293 KCC2, FluoZin-2 fluorescence, MLSMR | Solute carrier family 12 member 5 (Homo sapiens), Q9H2X9 | KCC2 cells, thallium flux FluoZin-2 fluorescence | B-score of Tl+ flux slope (higher = more flux/activation; lower = inhibition) at 10 µM | 190,000 compounds, 2.2% hits | AID 1456, 2008;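 active means thallium flux slope and its plate-corrected score both differing from the plate sample mean at a set confidence after two filtering rounds, in either direction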;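 further: slope of fluorescence scaled to starting intensity during 10 to 20 s after thallium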
# ROMK retest: ROMK channel modulator hit retest, confirmation, cell-based, thallium flux, duplicate, resupplied hits. shares compounds with ROMK primary. fluorescence ratio; active compounds read low. 3,000 compounds, 54% hits. normalized thallium flux (F/F0 slope) at 10 µM;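 active means Flux at 10 µM at least 3 SD below or above vehicle control mean in one or both replicates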
# * = called active by the depositor; ? = inconclusive; · = no result shown.
SMILES,Diaph act CS,ROMK primary,Diaphorase inh,WT yeast gro inh,Lmaj promast,KCC2 mod,ROMK retest
COc1ccc([N+](=O)[O-])cc1N(CC(=O)N(C)C)S(C)(=O)=O,0.8,0.58,21,-5,-1,0.98,·
O=C(NC12CC3CC(CC(C3)C1)C2)c1ccc(=O)oc1,1.1,-0.49,-10,-11,-1,·,·
CCN=C1SC(CC(=O)NCC)C(=O)N1CC (stereo not given),1,3*,0,-2,-2,-0.0099,0.081
CCOC(=O)CN1C=C(c2ccc3ccccc3n2)C(C[N+](=O)[O-])c2ccccc21 (stereo not given),0.8,-3.8*,22,50,99*,-1.9,0.049*
O=C(CCSCc1ccc(Cl)cc1)NCc1cccnc1,1,-0.59,-2,6,-8,-0.89,·
CC1(C)Cc2ccccc2C(Nn2cnnc2)=N1,0.9,·,12,0,3,·,·
CC1CN(C(=O)c2cc3c(s2)CCC3)CC(C)O1 (stereo not given),1,·,3,17,-4,0.72,0.086
Cc1cccc2cc(CN(Cc3cccnc3)C(=S)NCCCN(C)C)c(=O)[nH]c12,·,-0.13,·,6,-7,-0.8,·
COc1ccc(C(=O)Nc2cc(C(C)=O)c(/C=C/N(C)C)oc2=O)cc1,0.9,·,13,-4,-3,-2.1,0.037*
N#Cc1cnc(NOCc2ccc(Cl)cc2)nc1,1,-9.5*,3,-12,-4,-0.036,0.074
COc1ccccc1NC(=S)N(Cc1ccco1)Cc1cc2cc(C)c(C)cc2[nH]c1=O,0.8,2.4,16,9,37,-0.89,·
CC1(C)CC(/C=C/c2ccccc2)=Nc2ccccc2N1,·,·,·,·,·,-0.19,0.036*
COCC1CCCCN1Cc1cn(-c2ccccc2)nc1-c1ccc2c(c1)OCO2 (stereo not given),0.9,-3.4*,9,7,31,0.27,0.065*
COc1ccccc1CNCC(O)Cn1c2ccccc2c2ccccc21 (stereo not given),0.9,-3.2*,12,91,100*,0.62,0.061*
O=[N+]([O-])c1cc(S(=O)(=O)N2CCCCCC2)ccc1Cl,0.9,-3.9*,5,-3,27,0.053,0.064*
CCOC(=O)c1c(NC(=O)CSc2nc3cccnc3n2C)sc(C(C)=O)c1C,0.7,·,35,-5,-4,-0.46,·
CCOC(=O)c1c(NC(=O)/C=C\C(=O)O)sc(C)c1-c1ccccc1,0.9,1.3,8,18,-1,0.0075,·
CC(=Nc1cccc(O)c1)c1sc2ccccc2c1O,0.9,-2.4*,12,33,1,·,0.058*
Fc1ccc(C2=CC(c3ccco3)n3ncnc3N2)cc1 (stereo not given),1,-3.1*,3,9,-8,0.033,0.053*
CCN(C(=O)COC(=O)c1ccc(Cl)c(N)c1)C1CCS(=O)(=O)C1 (stereo not given),1,-0.17,-4,10,-5,1.9,·
CC(=O)[C@H]1CC[C@H]2[C@@H]3CCC4=CC(=O)CC[C@]4(C)[C@H]3CC[C@]12C,0.7,·,26,41,29,-1.5,0.065*
COc1ccccc1N(CC(O)COc1ccccc1C)S(=O)(=O)c1ccccc1 (stereo not given),0.8,0.11,18,29,24,-1.8,·
Fc1cccc(Oc2nc3ccccc3n3cccc23)c1,0.9,·,12,-7,-3,-0.11,·
O=c1c(Cc2c(F)cccc2Cl)c(O)ccn1C1CCCCCC1,0.9,-0.51,10,-1,3,0.37,·
COc1ccc(OCC(=O)Nc2cc(-c3nn(C)c(=O)c4ccccc34)ccc2OC)cc1,0.9,·,5,-18,8,-0.28,·
SMILES,Diaph act CS,ROMK primary,Diaphorase inh,WT yeast gro inh,Lmaj promast,KCC2 mod,ROMK retest
Nc1ccc2c(c1)C(=O)C(=O)c1ccccc1-2,0.7,-5.6*,28,97*,100*,0.56,0.037*
CC(C)(C)c1ccc(CS(=O)CC(O)CO)cc1 (stereo not given),0.9,0.44,11,-10,-8,0.23,·
CCOC(=O)c1cnc2ccc(OC)cc2c1NCCc1ccc(OC)c(OC)c1,1,-4.1*,4,32,64*,0.52,0.055*
COc1ccc(-n2nc3c(N)n[nH]c3cc2=O)cc1,0.7,-1.1,30,3,-3,-0.61,·
Cc1cc2cc3c(cc2nc1SCC(=O)OC(C)C)OCCO3,0.8,0.021,17,-8,-3,-0.18,·
CCOc1cccc(/C=C2\NC(=S)N(c3ccccc3)C2=O)c1O,·,·,·,·,·,-2.4,0.058*
Cc1cc(=O)[nH]c(N/N=C/c2cn(CCC#N)nc2-c2ccccc2)n1,0.9,0.98,7,10,-3,-0.88,·
CCOC(=O)C(=NCCCN(C)C)NNc1cc(C(F)(F)F)ccc1Cl,0.8,-2.7*,16,18,14,0.38,0.059*
CCOC(=O)c1c(C)n(C)c2ccc(OCC(O)CNC(CC)CO)cc12 (stereo not given),1.1,-1.2,-6,-38,6,·,·
CCN(CC)CCNC(=O)c1ccc(-n2c(C)cc3c2CCCC3=O)cc1,0.9,0.094,7,4,32,0.81,·
O=C(c1cccc(F)c1)N1CCN(C(=O)c2cc(-c3ccc(Cl)cc3Cl)on2)CC1,0.9,-4.2*,14,54,4,-1.1,?
Cc1cc(C)n(-c2ccc(C(=O)OCC(=O)Nc3ccc(S(=O)(=O)N4CCCCC4)cc3)cc2)n1,0.9,2*,12,10,84*,-0.17,0.078
Cc1ccc(-c2nnc3ccc(SCC(=O)N4CCc5ccccc54)nn23)cc1,0.8,·,17,4,-1,·,·
COCCn1c(SCCCc2ccccc2)nc2c1c(=O)[nH]c(=O)n2C,0.8,·,17,37,-6,-2.7,·
COc1ccccc1NC(=O)Cn1cnc2sc(C)c(S(=O)(=O)N3CCCCC3)c2c1=O,1,-0.29,3,-1,-5,1.2,·
CC(O)CNc1nc2ccccc2n1CC(=O)NCCc1ccc(Cl)cc1 (stereo not given),1,-1.6,5,8,1,-1.5,·
O=C(Nc1ccccc1Oc1ccccc1)C1CC1,0.9,·,11,14,-5,-1.2,·
CC(C)(C)c1ccc(NC(=S)NCc2cccnc2)cc1,·,-1.5*,·,·,·,1.7,0.073
Cc1ccc(CNC(=O)CCC2CCCN(Cc3cccc4cccnc34)C2)o1 (stereo not given),0.9,0.24,5,7,5,0.82,·
